Test results from ChEMBL document CHEMBL4190394, “Discovery of Novel Pazopanib-Based HDAC and VEGFR Dual Inhibitors Targeting Cancer Epigenetics and Angiogenesis Simultaneously” (J Med Chem, 2018).
Calls of active or inactive are those of the source. No cut-off for these calls is given here.

How the values were obtained:
Histone deacetylase = assay type: protein assay, Homo sapiens
[1] = biological target: T1, Vascular endothelial growth factor receptor 2 (Homo sapiens, UniProt P35968); test: Inhibition of VEGFR-2 (unknown origin) at 0.2 uM after 40 mins by kinase-Glo assay relative to control
T1 sequence (P35968 whole entry): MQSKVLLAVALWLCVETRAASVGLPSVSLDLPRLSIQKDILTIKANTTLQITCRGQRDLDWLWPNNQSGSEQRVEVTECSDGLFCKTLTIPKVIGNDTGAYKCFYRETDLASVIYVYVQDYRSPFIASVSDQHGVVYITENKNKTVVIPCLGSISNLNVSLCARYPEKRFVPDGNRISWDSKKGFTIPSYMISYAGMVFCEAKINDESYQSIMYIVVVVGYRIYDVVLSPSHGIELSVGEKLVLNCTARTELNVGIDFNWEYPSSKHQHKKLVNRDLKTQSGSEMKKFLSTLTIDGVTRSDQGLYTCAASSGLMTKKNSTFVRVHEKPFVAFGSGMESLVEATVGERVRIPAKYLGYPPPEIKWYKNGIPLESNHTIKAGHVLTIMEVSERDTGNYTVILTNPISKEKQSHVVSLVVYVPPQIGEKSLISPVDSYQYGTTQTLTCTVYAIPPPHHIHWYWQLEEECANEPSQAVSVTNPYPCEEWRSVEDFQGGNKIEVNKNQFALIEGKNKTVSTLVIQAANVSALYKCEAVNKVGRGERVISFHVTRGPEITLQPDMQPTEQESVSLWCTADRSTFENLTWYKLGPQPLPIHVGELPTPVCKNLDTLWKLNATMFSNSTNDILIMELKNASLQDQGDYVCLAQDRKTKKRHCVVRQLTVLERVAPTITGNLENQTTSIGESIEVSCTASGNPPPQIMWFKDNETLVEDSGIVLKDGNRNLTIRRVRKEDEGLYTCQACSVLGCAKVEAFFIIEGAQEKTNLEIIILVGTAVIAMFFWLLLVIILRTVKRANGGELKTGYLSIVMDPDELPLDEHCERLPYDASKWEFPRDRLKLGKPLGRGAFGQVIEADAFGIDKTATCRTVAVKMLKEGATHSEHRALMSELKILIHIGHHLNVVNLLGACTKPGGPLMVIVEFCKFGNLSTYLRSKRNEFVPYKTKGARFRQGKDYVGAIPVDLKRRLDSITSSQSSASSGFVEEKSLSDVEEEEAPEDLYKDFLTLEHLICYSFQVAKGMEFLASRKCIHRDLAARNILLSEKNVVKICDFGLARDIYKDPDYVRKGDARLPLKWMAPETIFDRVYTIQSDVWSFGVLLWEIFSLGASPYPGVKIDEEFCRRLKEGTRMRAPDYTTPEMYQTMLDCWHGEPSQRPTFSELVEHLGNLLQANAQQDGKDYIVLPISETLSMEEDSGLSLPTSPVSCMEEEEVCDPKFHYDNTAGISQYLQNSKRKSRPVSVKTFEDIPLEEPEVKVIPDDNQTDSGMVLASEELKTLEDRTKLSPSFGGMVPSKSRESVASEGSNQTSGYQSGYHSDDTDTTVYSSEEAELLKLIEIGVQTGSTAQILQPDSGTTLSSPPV
In short: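 VEGFR-2 tested at a single 200 nM concentration in a Kinase-Glo assay. Compound, kinase, substrate and ATP incubated 40 min at room temperature, then Kinase-Glo reagent added for 15 min and luminescence read. Inhibition rate reported. Replicates n ≥ 2.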

PC-3 = test: Antiproliferative activity against human PC3 cells after 72 hrs by MTT assay; assay type: functional, cell-based; settings: PC-3, 72 h
KG-1 = test: Antiproliferative activity against human KG1 cells after 72 hrs by MTT assay; assay type: functional, cell-based; settings: KG-1, 72 h
MOLT-4 = test: Antiproliferative activity against human MOLT4 cells after 72 hrs by MTT assay; assay type: functional, cell-based; settings: MOLT-4, 72 h
K562 = test: Antiproliferative activity against human K562 cells after 72 hrs by MTT assay; assay type: functional, cell-based; settings: K562, 72 h
HEL = test: Antiproliferative activity against human HEL cells after 72 hrs by MTT assay; assay type: functional, cell-based
HT-1080 = test: Antiproliferative activity against human HT1080 cells after 72 hrs by MTT assay; assay type: functional, cell-based; settings: HT-1080, 72 h
HT-29 [2] = test: Antitumor activity against human HT-29 cells xenografted in BALB/c nu mouse assessed as tumor growth level at 50 mg/kg, po administered for 25 consecutive days measured every 3 days during compound dosing relative to control; assay type: functional
In short: (§1)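 HT-29 cells (1×10^7) implanted s.c. in right flank of male BALB/c-nu mice aged 5–6 weeks. At about 100 mm³ (day 10), mice randomized 6 per group and dosed orally for 25 consecutive days. Controls received PBS with 5% DMSO. T/C is mean RTV (Vt/V0) treated over control. TGI taken from final tumor weights. Student's two-tailed t test.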

Thoracic aorta = test: Antiangiogenic activity in Sprague-Dawley rat thoracic aorta ring assessed as reduction in micro-vessel growth at 5 uM treated every day for 6 days by matrigel-based inverted microscopic analysis relative to control; assay type: functional, tissue-based
In short: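 Aortas taken from 4–6-week-old Sprague–Dawley rats, cut into 1-mm rings and embedded in Matrigel. Rings held 30 min at 37 °C, 5% CO2, then treated daily for 6 days with compound or 0.5% DMSO vehicle. Microvessel outgrowth photographed on day 7 at ×200. Three independent experiments.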

HUVEC = test: Antiangiogenic activity in human HUVEC cells assessed as reduction in capillary-like tubular network formation at 0.1 uM after 6 hrs by phase-contrast microscopy; assay type: functional, cell-based
In short: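 HUVECs trypsinized and seeded at 40000/well on Matrigel polymerized 0.5 h at 37 °C. Cells held 6 h at 37 °C in M199 with 5% FBS, with compound or DMSO. Tube formation viewed and photographed by phase-contrast microscopy at 200 magnification. Three independent experiments.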

HT-29 [3] = test: Antiproliferative activity against human HT-29 cells after 72 hrs by MTT assay; assay type: functional, cell-based; settings: HT-29, 72 h
HeLa = test: Antiproliferative activity against human HeLa cells after 72 hrs by MTT assay; assay type: functional, cell-based
AGS = test: Antiproliferative activity against human AGS cells after 72 hrs by MTT assay; assay type: functional, cell-based
MDA-MB-231 = test: Antiproliferative activity against human MDA-MB-231 cells after 72 hrs by MTT assay; assay type: functional, cell-based; settings: MDA-MB-231, 72 h
HT-29 [4] = test: Antitumor activity against human HT-29 cells xenografted in BALB/c nu mouse assessed as tumor growth inhibition at 50 mg/kg, po administered for 25 consecutive days measured every 3 days during compound dosing relative to control; assay type: functional; settings: HT-29, po, read-out: TGI
In short: as §1

[5] = biological target: T1, Vascular endothelial growth factor receptor 2; test: Inhibition of VEGF-stimulated VEGFR2 phosphorylation in human HUVEC cells at 100 nM preincubated for 2 hrs followed by VEGF stimulation by Western blot analysis; assay type: cell-based
In short: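 HUVECs pretreated 2 h with compound or DMSO, then stimulated with VEGF (50 ng/ml). Cells lysed in ice-cold RIPA and protein measured by BCA. Lysates run on SDS-PAGE and immunoblotted for phospho-VEGFR-2, with total VEGFR-2 as loading control. Detection by ECL.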

ACHN = test: Antiproliferative activity against human ACHN cells after 72 hrs by MTT assay; assay type: functional, cell-based
Histone deacetylase 1 = Histone deacetylase 1 (Homo sapiens, UniProt Q13547); test: Inhibition of HDAC1 (unknown origin) using fluorogenic substrate preincubated for 5 mins followed by substrate addition measured after 30 mins by fluorescence-based assay
Histone deacetylase 1, sequence (Q13547 whole entry): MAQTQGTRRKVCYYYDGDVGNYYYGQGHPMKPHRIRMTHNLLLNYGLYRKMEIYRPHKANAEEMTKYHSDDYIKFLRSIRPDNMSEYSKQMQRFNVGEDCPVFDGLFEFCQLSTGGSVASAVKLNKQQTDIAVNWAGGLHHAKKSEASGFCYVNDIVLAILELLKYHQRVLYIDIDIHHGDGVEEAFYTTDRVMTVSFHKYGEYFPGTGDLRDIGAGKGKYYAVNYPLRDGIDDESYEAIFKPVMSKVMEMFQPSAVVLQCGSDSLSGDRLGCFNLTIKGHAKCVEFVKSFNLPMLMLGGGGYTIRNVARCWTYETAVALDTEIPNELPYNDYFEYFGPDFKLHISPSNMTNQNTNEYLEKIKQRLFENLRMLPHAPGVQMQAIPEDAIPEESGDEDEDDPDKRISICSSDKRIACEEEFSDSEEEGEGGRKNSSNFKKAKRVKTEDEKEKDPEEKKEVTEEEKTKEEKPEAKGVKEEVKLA

Histone deacetylase 3 = Histone deacetylase 3 (Homo sapiens, UniProt O15379)
Histone deacetylase 3, sequence (O15379 whole entry): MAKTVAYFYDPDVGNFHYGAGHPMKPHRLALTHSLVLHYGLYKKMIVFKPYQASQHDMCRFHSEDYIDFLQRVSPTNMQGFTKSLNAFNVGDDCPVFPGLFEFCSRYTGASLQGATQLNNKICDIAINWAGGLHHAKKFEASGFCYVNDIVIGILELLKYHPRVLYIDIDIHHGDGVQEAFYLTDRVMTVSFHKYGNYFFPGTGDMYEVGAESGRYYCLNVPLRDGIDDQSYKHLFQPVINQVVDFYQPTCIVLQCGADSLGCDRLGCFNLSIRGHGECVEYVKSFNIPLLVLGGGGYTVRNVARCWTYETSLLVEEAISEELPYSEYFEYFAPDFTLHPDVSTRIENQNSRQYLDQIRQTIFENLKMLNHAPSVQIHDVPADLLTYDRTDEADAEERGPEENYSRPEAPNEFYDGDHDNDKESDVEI

Histone deacetylase 2 = Histone deacetylase 2 (Homo sapiens, UniProt Q92769)
Histone deacetylase 2, sequence (Q92769 whole entry): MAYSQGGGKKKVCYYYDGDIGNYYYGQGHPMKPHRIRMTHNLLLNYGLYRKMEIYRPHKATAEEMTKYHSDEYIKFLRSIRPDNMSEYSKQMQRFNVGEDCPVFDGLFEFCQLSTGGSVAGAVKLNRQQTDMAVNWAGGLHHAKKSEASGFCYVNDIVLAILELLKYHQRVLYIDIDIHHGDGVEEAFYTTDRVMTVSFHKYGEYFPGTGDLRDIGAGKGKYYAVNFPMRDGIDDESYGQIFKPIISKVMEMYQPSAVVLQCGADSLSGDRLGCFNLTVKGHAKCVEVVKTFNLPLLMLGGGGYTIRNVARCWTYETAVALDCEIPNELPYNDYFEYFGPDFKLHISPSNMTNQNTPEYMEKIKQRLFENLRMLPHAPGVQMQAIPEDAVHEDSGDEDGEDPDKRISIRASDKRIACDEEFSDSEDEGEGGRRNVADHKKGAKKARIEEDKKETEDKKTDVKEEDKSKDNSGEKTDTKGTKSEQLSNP

Histone deacetylase 8 = Histone deacetylase 8 (Homo sapiens, UniProt Q9BY41); test: Inhibition of HDAC8 (unknown origin) using fluorogenic Boc-Lys(trifluoroacetyl)-AMC as substrate preincubated for 5 mins followed by substrate addition measured after 30 mins by fluorescence-based assay
Histone deacetylase 8, sequence (Q9BY41 whole entry): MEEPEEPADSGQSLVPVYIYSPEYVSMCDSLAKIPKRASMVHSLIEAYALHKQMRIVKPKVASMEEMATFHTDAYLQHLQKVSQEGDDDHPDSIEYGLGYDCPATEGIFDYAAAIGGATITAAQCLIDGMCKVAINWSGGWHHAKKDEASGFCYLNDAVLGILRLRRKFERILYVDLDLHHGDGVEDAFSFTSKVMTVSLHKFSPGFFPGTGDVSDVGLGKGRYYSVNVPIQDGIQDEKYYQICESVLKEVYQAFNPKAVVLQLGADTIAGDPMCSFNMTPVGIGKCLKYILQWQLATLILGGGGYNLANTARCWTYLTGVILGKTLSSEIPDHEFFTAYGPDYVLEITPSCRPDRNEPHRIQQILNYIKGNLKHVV

[6] = biological target: Protein deacetylase HDAC6 (Homo sapiens, UniProt Q9UBN7); test: Inhibition of HDAC6 (unknown origin) using fluorogenic Boc-Lys(acetyl)-AMC as substrate preincubated for 5 mins followed by substrate addition measured after 30 mins by fluorescence-based assay
Protein deacetylase HDAC6, sequence (Q9UBN7 whole entry): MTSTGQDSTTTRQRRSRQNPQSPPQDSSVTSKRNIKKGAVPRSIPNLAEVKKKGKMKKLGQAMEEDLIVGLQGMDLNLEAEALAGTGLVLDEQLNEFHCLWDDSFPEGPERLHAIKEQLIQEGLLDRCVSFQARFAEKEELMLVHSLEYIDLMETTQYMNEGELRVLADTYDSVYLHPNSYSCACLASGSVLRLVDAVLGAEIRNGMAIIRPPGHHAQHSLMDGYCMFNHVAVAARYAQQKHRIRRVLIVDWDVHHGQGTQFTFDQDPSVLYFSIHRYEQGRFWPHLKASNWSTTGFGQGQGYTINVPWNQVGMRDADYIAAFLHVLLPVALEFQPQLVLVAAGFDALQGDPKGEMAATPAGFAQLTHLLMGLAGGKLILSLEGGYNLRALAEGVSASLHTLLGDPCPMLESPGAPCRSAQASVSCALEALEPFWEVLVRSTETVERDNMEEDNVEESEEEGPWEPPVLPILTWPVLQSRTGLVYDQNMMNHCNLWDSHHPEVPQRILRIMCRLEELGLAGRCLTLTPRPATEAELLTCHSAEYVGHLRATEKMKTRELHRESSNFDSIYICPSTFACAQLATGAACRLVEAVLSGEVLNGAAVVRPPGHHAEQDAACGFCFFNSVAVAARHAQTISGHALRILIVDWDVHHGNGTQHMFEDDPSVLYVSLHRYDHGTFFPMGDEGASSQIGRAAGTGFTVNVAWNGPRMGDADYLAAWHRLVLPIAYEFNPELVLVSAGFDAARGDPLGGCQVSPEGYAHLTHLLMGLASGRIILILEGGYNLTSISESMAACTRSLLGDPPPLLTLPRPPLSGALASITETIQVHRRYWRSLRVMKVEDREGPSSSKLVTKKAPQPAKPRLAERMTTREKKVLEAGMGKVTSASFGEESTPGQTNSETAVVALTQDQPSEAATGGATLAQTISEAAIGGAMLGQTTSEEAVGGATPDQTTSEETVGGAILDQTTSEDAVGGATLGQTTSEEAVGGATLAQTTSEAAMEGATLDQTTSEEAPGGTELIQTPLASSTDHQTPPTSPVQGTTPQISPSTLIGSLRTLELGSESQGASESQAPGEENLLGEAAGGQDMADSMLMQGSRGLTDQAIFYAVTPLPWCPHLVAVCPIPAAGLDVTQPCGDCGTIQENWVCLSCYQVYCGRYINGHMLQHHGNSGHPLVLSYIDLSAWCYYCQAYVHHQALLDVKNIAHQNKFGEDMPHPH

SMILES | IC50 (Histone deacetylase) | inhibition [1] | IC50 (PC-3) | IC50 (MOLT-4) | IC50 (K562) | IC50 (KG-1) | IC50 (HEL) | other results
Cc1c2ccc(N(C)c3ccnc(Nc4ccc(C(=O)NCCCC(=O)Nc5ccccc5N)cc4)n3)cc2nn1C | 19000 nM | 96% | – | – | – | – | – | –
Cc1c2ccc(N(C)c3ccnc(Nc4ccc(C(=O)NCC(=O)Nc5ccccc5N)cc4)n3)cc2nn1C | > 20000 nM | 98% | – | – | – | – | – | –
Cc1ccc(Nc2nccc(N(C)c3ccc4c(C)n(C)nc4c3)n2)cc1S(N)(=O)=O [PAZOPANIB] | – | 95% | > 5000 nM | > 5000 nM | > 5000 nM | > 5000 nM | > 5000 nM | T/C (HT-29 [2]): 61%; Activity (Thoracic aorta): Active; Activity (HUVEC): Active; IC50 (HT-29 [3]): > 5000 nM; IC50 (HeLa): > 5000 nM; IC50 (AGS): > 5000 nM; IC50 (MDA-MB-231): > 5000 nM; inhibition in vivo at 50 mg/kg (HT-29 [4]): 44%; inhibition [5]: Active; IC50 (ACHN): > 5000 nM; IC50 (HT-1080): > 5000 nM
Cc1c2ccc(N(C)c3ccnc(Nc4ccc(C(=O)NO)cc4)n3)cc2nn1C | 11300 nM | 99% | – | – | – | – | – | –
Cc1ccc(Nc2nccc(N(C)c3ccc4c(C)n(C)nc4c3)n2)cc1C(=O)NO | > 20000 nM | 74% | – | – | – | – | – | –
Cc1c2ccc(N(C)c3ccnc(Nc4cccc(/C=C/C(=O)NO)c4)n3)cc2nn1C | 3000 nM | 97% | – | – | – | – | – | –
Cc1c2ccc(N(C)c3ccnc(Nc4ccc(C(=O)NCCCCCC(=O)Nc5ccccc5N)cc4)n3)cc2nn1C | 3000 nM | 95% | > 5000 nM | 870 nM | 4310 nM | 3150 nM | 2060 nM | –
Cc1c2ccc(N(C)c3ccnc(Nc4cccc(C(=O)Nc5ccccc5N)c4)n3)cc2nn1C | 21300 nM | 63% | – | – | – | – | – | –
Cc1c2ccc(N(C)c3ccnc(Nc4ccc(C(=O)NCCCCC(=O)Nc5ccccc5N)cc4)n3)cc2nn1C | 15100 nM | 94% | – | – | – | – | – | –
Cc1c2ccc(N(C)c3ccnc(Nc4ccc(C(=O)NCCC(=O)Nc5ccccc5N)cc4)n3)cc2nn1C | > 20000 nM | 97% | – | – | – | – | – | –
Nc1ccccc1NC(=O)c1ccc(CNC(=O)OCc2cccnc2)cc1 [ENTINOSTAT] | – | – | > 5000 nM | 450 nM | 3660 nM | > 5000 nM | 440 nM | IC50 (HT-29 [3]): 3100 nM; IC50 (HeLa): > 5000 nM; IC50 (AGS): 340 nM; IC50 (MDA-MB-231): 2550 nM; inhibition [5]: inactive; IC50 (ACHN): 2400 nM; IC50 (HT-1080): > 5000 nM
Cc1c2ccc(N(C)c3ccnc(Nc4cccc(C(=O)NO)c4)n3)cc2nn1C | > 20000 nM | 77% | – | – | – | – | – | –
Cc1c2ccc(N(C)c3ccnc(Nc4ccc(/C=C/C(=O)NO)cc4)n3)cc2nn1C | 1400 nM | 95% | 1600 nM | 590 nM | 1660 nM | 1020 nM | 750 nM | IC50 (Histone deacetylase 8): 2890 nM; IC50 [6]: 1030 nM; IC50 (HT-29 [3]): 2960 nM; IC50 (HeLa): 4930 nM; IC50 (AGS): > 5000 nM; IC50 (MDA-MB-231): 2590 nM; IC50 (ACHN): 3850 nM; IC50 (HT-1080): 3250 nM; IC50 (Histone deacetylase 2): 5300 nM

More lines, main results first:

IC50 (Histone deacetylase) | inhibition [1] | IC50 (PC-3) | IC50 (MOLT-4) | IC50 (K562) | SMILES | IC50 (KG-1) | IC50 (HEL) | other results
25 nM | 92% | 3420 nM | 270 nM | 1100 nM | Cc1c2ccc(N(C)c3ccnc(Nc4ccc(C(=O)NCCCCCCCC(=O)NO)cc4)n3)cc2nn1C | 930 nM | 1040 nM | IC50 (HT-1080): > 5000 nM
17 nM | 98% | > 5000 nM | 600 nM | 2890 nM | Cc1c2ccc(N(C)c3ccnc(Nc4ccc(C(=O)NCCCCCC(=O)NO)cc4)n3)cc2nn1C | 2310 nM | 2560 nM | IC50 (HT-1080): > 5000 nM
820 nM | 87% | – | – | – | Cc1ccc(Nc2nccc(N(C)c3ccc4c(C)n(C)nc4c3)n2)cc1C(=O)NCCCCCC(=O)NO | – | – | –
180 nM | 90% | – | – | – | Cc1c2ccc(N(C)c3ccnc(Nc4cccc(C(=O)NCCCCCC(=O)NO)c4)n3)cc2nn1C | – | – | –
> 20000 nM | 99% | – | – | – | Cc1c2ccc(N(C)c3ccnc(Nc4ccc(C(=O)NCCC(=O)NO)cc4)n3)cc2nn1C | – | – | –
8700 nM | 92% | > 5000 nM | 560 nM | 3970 nM | Cc1c2ccc(N(C)c3ccnc(Nc4ccc(C(=O)NCCCCCCCC(=O)Nc5ccccc5N)cc4)n3)cc2nn1C | 2680 nM | 490 nM | IC50 (Histone deacetylase 1): 1460 nM; IC50 (HT-29 [3]): 2960 nM; IC50 (Histone deacetylase 3): 660 nM; IC50 (HeLa): 3070 nM; IC50 (AGS): > 5000 nM; IC50 (MDA-MB-231): 2570 nM; IC50 (ACHN): 3620 nM; IC50 (HT-1080): > 5000 nM; IC50 (Histone deacetylase 2): 1260 nM
5000 nM | 93% | > 5000 nM | 1150 nM | 4150 nM | Cc1c2ccc(N(C)c3ccnc(Nc4ccc(C(=O)NCCCCCCC(=O)Nc5ccccc5N)cc4)n3)cc2nn1C | 3140 nM | 1160 nM | –
19800 nM | 99% | – | – | – | Cc1c2ccc(N(C)c3ccnc(Nc4ccc(C(=O)NCCCC(=O)NO)cc4)n3)cc2nn1C | – | – | –
680 nM | 94% | – | – | – | Cc1c2ccc(N(C)c3ccnc(Nc4ccc(C(=O)NCCCCC(=O)NO)cc4)n3)cc2nn1C | – | – | –
> 20000 nM | 95% | – | – | – | Cc1c2ccc(N(C)c3ccnc(Nc4ccc(C(=O)NCC(=O)NO)cc4)n3)cc2nn1C | – | – | –
